The nature of series [1]: Half life in human liver microsomes. Format: ADME, microsome.
Series [2] in a line: Genotoxicity in CHL cells after 72 hrs using acridine orange stain by fluorescence microscopic based micronucleus test. Conditions: chinese hamster. Format: toxicity, cell-based, Cricetulus griseus.
For series [3], the target named is T1, Prostaglandin E2 receptor EP4 subtype (Homo sapiens, UniProt P35408). As to the kind of experiment: Displacement of [3H]PGE from human EP4 receptor expressed in HEK293 cell membranes. The method, boiled down: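 Membrane binding assay using [3H]PGE2 with membranes from HEK-293 cells expressing human EP4. The value is expressed as Ki.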
T1 sequence (P35408 whole entry): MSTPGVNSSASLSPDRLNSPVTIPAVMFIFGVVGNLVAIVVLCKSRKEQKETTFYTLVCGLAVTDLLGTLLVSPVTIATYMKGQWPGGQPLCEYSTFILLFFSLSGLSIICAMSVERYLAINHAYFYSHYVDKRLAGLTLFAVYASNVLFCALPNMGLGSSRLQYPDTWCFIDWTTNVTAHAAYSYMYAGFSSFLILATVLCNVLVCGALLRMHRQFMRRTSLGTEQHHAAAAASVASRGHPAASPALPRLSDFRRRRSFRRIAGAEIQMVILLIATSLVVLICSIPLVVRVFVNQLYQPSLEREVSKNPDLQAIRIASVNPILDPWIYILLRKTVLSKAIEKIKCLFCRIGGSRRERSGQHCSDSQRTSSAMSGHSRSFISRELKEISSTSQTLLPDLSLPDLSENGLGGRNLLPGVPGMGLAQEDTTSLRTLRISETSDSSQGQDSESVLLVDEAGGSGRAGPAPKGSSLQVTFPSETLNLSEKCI
Series [4] concerns the target Prostaglandin E2 receptor EP2 subtype (Homo sapiens, UniProt P43116). As to the kind of experiment: Antagonist activity at human EP2 receptor.
A short description of series [5]: Efflux ratio of apparent permeability in human Caco2 cells. Format: ADME, cell-based. To be noted: Caco-2. The method, boiled down:
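Caco-2 human colon carcinoma monolayers. Permeability measured in both directions (apical to basolateral and basolateral to apical) under constant pH: apical pH 6.5, basolateral pH 7.4. Efflux ratio taken as Papp B→A divided by Papp A→B.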
A general note: Caco-2 monolayers are a common model of the intestinal barrier.

A short description of series [6]: Apparent permeability from basolateral to apical side in human Caco2 cells. It counts as ADME, cell-based. To be noted: Caco-2. The method, boiled down: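 Caco-2 permeability was measured basolateral to apical under the same pH conditions as the apical-to-basolateral direction (apical 6.5, basolateral 7.4). Efflux ratio was derived from the two directions.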

Series [7] concerns the target T2, Prostaglandin E2 receptor EP1 subtype (Homo sapiens, UniProt P34995).
T2 sequence (P34995 whole entry): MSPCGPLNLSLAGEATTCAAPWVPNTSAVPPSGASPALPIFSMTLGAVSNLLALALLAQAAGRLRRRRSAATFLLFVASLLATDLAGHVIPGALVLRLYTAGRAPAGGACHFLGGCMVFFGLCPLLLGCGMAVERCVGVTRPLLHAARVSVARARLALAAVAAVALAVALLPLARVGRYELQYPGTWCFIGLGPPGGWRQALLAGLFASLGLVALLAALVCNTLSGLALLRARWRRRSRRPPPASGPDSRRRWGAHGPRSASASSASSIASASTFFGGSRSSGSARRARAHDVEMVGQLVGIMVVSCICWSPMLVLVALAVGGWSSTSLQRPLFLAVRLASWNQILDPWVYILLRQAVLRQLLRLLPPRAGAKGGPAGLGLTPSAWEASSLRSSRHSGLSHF
As to the kind of experiment: Antagonist activity at human EP1 receptor.

Series [8] deals with T1, Prostaglandin E2 receptor EP4 subtype. The series is described as follows: Antagonist activity at human EP4 receptor expressed in HEK293 cells assessed as inhibition of PGE2-induced cAMP level by HTS assay. Format: functional, cell-based. For orientation: Changes in cAMP serve as a functional read-out for many G protein-coupled receptors.
Series [9] can be described thus: Apparent permeability from apical to basolateral side in human Caco2 cells. Conditions: Caco-2. It counts as ADME, cell-based. Put shortly:
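Caco-2 monolayer permeability (Papp, apical to basolateral) was measured under constant pH, with the apical side at pH 6.5 and the basolateral side at pH 7.4.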

Series [10] addresses T3, Prostaglandin E2 receptor EP3 subtype (Homo sapiens, UniProt P43115).
T3 sequence (P43115 whole entry): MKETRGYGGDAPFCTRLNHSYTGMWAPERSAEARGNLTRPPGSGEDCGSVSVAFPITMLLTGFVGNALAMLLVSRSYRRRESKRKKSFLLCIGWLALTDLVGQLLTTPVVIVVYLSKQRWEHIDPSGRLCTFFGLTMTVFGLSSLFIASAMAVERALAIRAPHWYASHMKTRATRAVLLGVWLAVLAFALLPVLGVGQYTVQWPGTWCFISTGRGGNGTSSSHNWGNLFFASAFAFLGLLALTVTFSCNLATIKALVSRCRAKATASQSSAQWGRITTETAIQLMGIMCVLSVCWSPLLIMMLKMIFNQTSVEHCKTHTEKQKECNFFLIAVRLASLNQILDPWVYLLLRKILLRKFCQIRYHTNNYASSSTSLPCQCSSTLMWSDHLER
The series is described as follows: Antagonist activity at human EP3 receptor.

Series [11] concerns the target T4, Prostaglandin E2 receptor EP4 subtype (Rattus norvegicus, UniProt P43114). The series is described as follows: Antagonist activity at rat recombinant EP4 receptor.
In series [12] the test system is Rattus norvegicus. The series is described as follows: Analgesic activity in po dosed rat assessed as inhibition of carrageenan-induced mechanical hyperalgesia measured at 1 hr post dose. Format: functional. To be noted: read-out: MED. The method, boiled down:
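Rats dosed orally. Mechanical hyperalgesia was induced with carrageenan and assessed 1 h post dose. The value is the minimum effective dose (MED, mg/kg PO).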

The target of series [13] is Prostaglandin F2-alpha receptor (Homo sapiens, UniProt P43088). As to the kind of experiment: Antagonist activity at human FP receptor.
Chain of Prostaglandin F2-alpha receptor (P43088 whole entry): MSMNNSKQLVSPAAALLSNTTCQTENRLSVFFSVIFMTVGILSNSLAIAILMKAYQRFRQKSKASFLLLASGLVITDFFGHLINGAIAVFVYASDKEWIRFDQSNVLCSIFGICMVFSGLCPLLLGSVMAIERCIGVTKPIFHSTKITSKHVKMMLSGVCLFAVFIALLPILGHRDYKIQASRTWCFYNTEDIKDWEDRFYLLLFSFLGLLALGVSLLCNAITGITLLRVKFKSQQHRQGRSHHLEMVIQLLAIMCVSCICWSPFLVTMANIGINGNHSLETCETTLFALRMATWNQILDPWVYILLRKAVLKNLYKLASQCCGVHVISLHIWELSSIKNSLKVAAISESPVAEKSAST
Series [14] has as its target Prostaglandin E2 receptor EP4 subtype (Mus musculus, UniProt P32240). As to the kind of experiment: Antagonist activity at mouse recombinant EP4 receptor assessed as inhibition of PGE2-induced cAMP level by cell based assay. To be noted: read-out: pA2 (converted). Format: functional. Put shortly: (§1)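 Functional antagonism was measured as inhibition of PGE2-induced cAMP in cells transfected with rodent EP4 (mouse or rat). The value is expressed as pA2.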

A short description of series [15]: Antagonist activity at human DP receptor.
The subject of series [16] is Rattus norvegicus. The series is described as follows: Analgesic activity in po dosed rat model of chronic inflammatory pain assessed as inhibition of CFA-induced weight bearing deficit. It counts as functional. To be noted: read-out: MED. The method, boiled down: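 Chronic inflammatory pain was modelled in rats with CFA and read out as weight bearing deficit after oral dosing. The value is the minimum effective dose (MED, mg/kg PO).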

Series [17] has as its target Prostacyclin receptor (Homo sapiens, UniProt P43119). The series is described as follows: Antagonist activity at human IP receptor.
Series [18] addresses Prostaglandin E receptor 4 (Canis lupus familiaris, UniProt Q9TU16). As to the kind of experiment: Antagonist activity at dog recombinant EP4 receptor.
The target of series [19] is T4, Prostaglandin E2 receptor EP4 subtype. As to the kind of experiment: Antagonist activity at rat recombinant EP4 receptor assessed as inhibition of PGE2-induced cAMP level by cell based assay. It counts as functional. Conditions: read-out: pA2 (converted). The method, boiled down:
as §1

Series [20] concerns the target T5, Thromboxane A2 receptor (Homo sapiens, UniProt P21731).
T5 sequence (P21731 whole entry): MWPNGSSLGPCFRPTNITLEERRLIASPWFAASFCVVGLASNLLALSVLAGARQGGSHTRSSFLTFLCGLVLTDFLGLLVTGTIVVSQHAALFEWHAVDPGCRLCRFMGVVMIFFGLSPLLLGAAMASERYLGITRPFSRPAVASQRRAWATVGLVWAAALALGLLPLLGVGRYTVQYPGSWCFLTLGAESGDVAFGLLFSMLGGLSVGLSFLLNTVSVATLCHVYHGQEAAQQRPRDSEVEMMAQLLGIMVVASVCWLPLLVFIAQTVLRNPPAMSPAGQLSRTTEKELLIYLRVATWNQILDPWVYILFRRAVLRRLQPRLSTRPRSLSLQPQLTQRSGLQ
The series is described as follows: Antagonist activity at human platelet TP receptor.

pIC50, pKi: −log10 of the molar value.

T4 sequence (P43114 whole entry): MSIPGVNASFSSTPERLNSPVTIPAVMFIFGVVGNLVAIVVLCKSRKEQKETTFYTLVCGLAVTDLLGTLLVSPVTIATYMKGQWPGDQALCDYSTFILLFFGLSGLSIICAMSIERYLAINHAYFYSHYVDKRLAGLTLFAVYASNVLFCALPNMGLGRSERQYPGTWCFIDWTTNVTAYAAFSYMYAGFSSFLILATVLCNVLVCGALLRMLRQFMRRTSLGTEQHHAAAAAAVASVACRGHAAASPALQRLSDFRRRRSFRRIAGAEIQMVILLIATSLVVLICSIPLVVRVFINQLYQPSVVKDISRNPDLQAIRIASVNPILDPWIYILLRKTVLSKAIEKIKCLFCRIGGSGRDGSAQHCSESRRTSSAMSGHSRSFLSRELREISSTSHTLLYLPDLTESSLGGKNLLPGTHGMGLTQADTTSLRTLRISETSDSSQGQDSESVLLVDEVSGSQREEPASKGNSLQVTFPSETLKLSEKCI
Chain of Prostaglandin E2 receptor EP2 subtype (P43116 whole entry): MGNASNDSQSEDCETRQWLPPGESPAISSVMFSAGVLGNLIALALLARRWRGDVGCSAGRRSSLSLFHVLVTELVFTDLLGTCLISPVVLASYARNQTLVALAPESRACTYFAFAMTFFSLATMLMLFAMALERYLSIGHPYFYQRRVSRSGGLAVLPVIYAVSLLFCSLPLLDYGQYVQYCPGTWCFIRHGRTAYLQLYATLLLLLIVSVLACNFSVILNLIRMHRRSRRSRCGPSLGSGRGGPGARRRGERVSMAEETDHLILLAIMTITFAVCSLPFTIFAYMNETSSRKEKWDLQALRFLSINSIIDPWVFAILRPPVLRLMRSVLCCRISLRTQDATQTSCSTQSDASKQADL
Chain of Prostacyclin receptor (P43119 whole entry): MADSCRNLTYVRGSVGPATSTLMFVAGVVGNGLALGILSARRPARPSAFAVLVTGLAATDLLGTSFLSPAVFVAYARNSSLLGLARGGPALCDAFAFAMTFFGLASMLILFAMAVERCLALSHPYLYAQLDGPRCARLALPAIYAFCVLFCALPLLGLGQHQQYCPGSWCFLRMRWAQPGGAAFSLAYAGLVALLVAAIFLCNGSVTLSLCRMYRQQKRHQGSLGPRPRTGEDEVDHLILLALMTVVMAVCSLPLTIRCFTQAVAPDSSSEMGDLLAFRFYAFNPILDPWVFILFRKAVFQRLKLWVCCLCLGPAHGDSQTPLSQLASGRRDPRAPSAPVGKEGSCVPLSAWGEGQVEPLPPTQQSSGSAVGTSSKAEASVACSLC
Chain of Prostaglandin E receptor 4 (Q9TU16 whole entry): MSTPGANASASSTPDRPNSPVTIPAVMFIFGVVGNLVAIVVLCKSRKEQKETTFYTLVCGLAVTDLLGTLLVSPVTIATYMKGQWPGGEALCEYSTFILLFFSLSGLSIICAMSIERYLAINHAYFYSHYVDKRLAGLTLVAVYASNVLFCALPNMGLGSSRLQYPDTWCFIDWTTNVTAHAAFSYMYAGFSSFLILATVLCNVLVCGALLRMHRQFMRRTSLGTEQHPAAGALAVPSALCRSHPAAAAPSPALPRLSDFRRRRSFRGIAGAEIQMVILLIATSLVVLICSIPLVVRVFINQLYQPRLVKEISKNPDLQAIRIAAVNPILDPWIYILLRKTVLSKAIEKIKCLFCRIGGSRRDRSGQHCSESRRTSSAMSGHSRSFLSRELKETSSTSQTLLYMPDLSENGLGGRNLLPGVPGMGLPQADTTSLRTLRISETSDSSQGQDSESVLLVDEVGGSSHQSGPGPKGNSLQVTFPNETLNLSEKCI
Chain of Prostaglandin E2 receptor EP4 subtype (Mus musculus, UniProt P32240) (P32240 whole entry): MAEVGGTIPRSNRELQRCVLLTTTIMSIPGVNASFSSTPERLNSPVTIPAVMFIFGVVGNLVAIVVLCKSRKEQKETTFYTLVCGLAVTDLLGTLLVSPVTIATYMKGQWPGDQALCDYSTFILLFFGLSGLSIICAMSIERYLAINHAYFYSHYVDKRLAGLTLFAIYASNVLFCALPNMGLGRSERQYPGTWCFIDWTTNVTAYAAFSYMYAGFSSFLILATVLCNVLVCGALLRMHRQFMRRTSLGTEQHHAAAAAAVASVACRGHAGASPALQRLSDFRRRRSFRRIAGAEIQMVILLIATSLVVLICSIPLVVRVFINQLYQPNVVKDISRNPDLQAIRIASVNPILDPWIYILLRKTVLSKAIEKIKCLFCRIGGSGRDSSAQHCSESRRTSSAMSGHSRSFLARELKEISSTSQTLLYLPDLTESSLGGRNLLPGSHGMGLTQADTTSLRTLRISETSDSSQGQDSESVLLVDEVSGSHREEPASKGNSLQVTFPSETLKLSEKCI

As for `C[C@H](NC(=O)c1cc(Cl)cnc1Oc1cccc(C#N)c1)c1ccc(C(=O)O)cc1`, the half-life in series [1] is greater than 2 h. Also, the Activity entry in series [2] was “Toxic”. The pIC50 in series [3] is 7.87; in series [4], 5.48; in [7], less than 4.70; in [8] it was 7.44; in series [10] it was less than 4.70. Further, the efflux ratio in [5] amounted to 40. For the same molecule, in series [6], the Papp B→A came out at 25.8 ×10⁻⁶ cm/s. Besides, in series [9], the apical-to-basolateral permeability (Papp A→B) came out at 0.644 ×10⁻⁶ cm/s.
For the molecule `CCc1nc2c(C)nc(C)cc2n1-c1ccc(CCNC(=O)NS(=O)(=O)c2ccc(C)cc2)cc1` [GRAPIPRANT], the pKi in [11] is 7.70; in series [13] it was less than 5.30; in series [3], 7.89; in [4] it was less than 5.30; in series [15] it was 5.53; in series [7], less than 5.30. Further, the negative-log Ki (pKi) in series [17] is less than 5.30; in [18] it was 7.62; in [20], less than 5.30; in series [10] it was less than 5.30. Moreover, the values for the minimal effective dose in [12] and in [16] were 30 mg/kg and 20 mg/kg, respectively. The figures for the Kb in series [14], in [8] (read-out: pA2 (converted)) and in series [19] were 7.76 nM, 4.79 nM and 6.46 nM, respectively.

In general, half-life refers to the time in which the quantity being followed falls by half. High values mean slow decline, low ones rapid decline. For orientation: pIC50 means the IC50 on a negative log10 scale, so that one unit is a factor of ten. In general, efflux ratio refers to a quotient of directional permeabilities that is used to spot active efflux. A word on the Papp B→A: it is how fast a substance crosses the layer from the basolateral side. One may read the Papp A→B as the apparent permeability from the apical to the basolateral side of a cell layer. What is called pKi is −log10 of the Ki, conventionally taken in molar units.

For the origin of these results see ChEMBL document CHEMBL3994644, “Discovery of AAT-008, a novel, potent, and selective prostaglandin EP4 receptor antagonist” (Bioorg Med Chem Lett, 2017).
